How the values were obtained:
[1] = tested on: LOX IMVI; test: Antiproliferative activity against human LOXIMVI cells after 48 hrs by MTT assay; type: functional, cell-based
[2] = tested on: Malme-3M; test: Antiproliferative activity against human MALME-3M cells after 48 hrs by MTT assay; type: functional, cell-based
[3] = tested on: MDA-MB-435; test: Antiproliferative activity against human MDA-MB-435 cells after 48 hrs by MTT assay; type: functional, cell-based; settings: MDA-MB-435, 48 h
[4] = tested on: SK-MEL-28; test: Antiproliferative activity against human SK-MEL-28 cells after 48 hrs by MTT assay; type: functional, cell-based; settings: SK-MEL-28, 48 h
[5] = tested on: CCRF-CEM; test: Anticancer activity against human CCRF-CEM cells after 48 hrs by SRB assay; type: functional
In short: (§1)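 NCI five-dose screen. Cells in RPMI 1640 with 5% FBS and 2 mM L-glutamine, seeded at 5000–40,000 cells/well according to doubling time, then pre-incubated 24 h at 37 °C in 5% CO2. Drugs dissolved in DMSO, five concentrations by 10-fold or 1/2-log dilution. Cells fixed with TCA, SRB-stained, A515 read. IC50 solved from [(Ti−Tz)/(C−Tz)]×100 = 50.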

[6] = tested on: K562; test: Anticancer activity against human K562 cells after 48 hrs by SRB assay; type: functional; settings: K562, 48 h; in short: as §1
[7] = tested on: MOLT-4; test: Anticancer activity against human MOLT4 cells after 48 hrs by SRB assay; type: functional; settings: MOLT-4, 48 h
[8] = tested on: A549; test: Anticancer activity against human A549 cells after 48 hrs by SRB assay; type: functional; settings: A549, 48 h; in short: as §1
[9] = tested on: HOP-92; test: Anticancer activity against human HOP92 cells after 48 hrs by SRB assay; type: functional; settings: HOP-92, 48 h; in short: as §1
[10] = tested on: HCC 2998; test: Anticancer activity against human HCC2998 cells after 48 hrs by SRB assay; type: functional; settings: HCC 2998, 48 h; in short: as §1
[11] = tested on: HCT-116; test: Anticancer activity against human HCT116 cells after 48 hrs by SRB assay; type: functional; settings: HCT-116, 48 h; in short: as §1
[12] = tested on: HCT-15; test: Anticancer activity against human HCT15 cells after 48 hrs by SRB assay; type: functional; settings: HCT-15, 48 h; in short: as §1
[13] = tested on: KM12; test: Anticancer activity against human KM12 cells after 48 hrs by SRB assay; type: functional; settings: KM12, 48 h; in short: as §1
[14] = tested on: SW-620; test: Anticancer activity against human SW620 cells after 48 hrs by SRB assay; type: functional; settings: SW-620, 48 h
In short: (§2)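 NCI-60 five-dose mode: cells in RPMI 1640 with 5% FBS and 2 mM glutamine, plated at 5000–40,000 cells/well, and preincubated 24 h, with time-zero plates TCA-fixed. Drug given at five concentrations (10-fold or ½-log serial dilutions). Cold TCA fixation 60 min at 4 °C, SRB stain, Tris solubilization, A515. IC50 taken where [(Ti−Tz)/(C−Tz)]×100 = 50.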

[15] = tested on: SF-539; test: Anticancer activity against human SF539 cells after 48 hrs by SRB assay; type: functional; settings: SF-539, 48 h
[16] = tested on: SNB-19; test: Anticancer activity against human SNB19 cells after 48 hrs by SRB assay; type: functional; settings: SNB-19, 48 h
[17] = tested on: SNB-75; test: Anticancer activity against human SNB75 cells after 48 hrs by SRB assay; type: functional; settings: SNB-75, 48 h
[18] = tested on: U-251; test: Anticancer activity against human U251 cells after 48 hrs by SRB assay; type: functional; settings: U-251, 48 h; in short: as §2
[19] = tested on: LOX IMVI; test: Anticancer activity against human LOXIMVI cells after 48 hrs by SRB assay; type: functional; in short: as §1
[20] = tested on: MDA-MB-435; test: Anticancer activity against human MDA-MB-435 cells after 48 hrs by SRB assay; type: functional; settings: MDA-MB-435, 48 h; in short: as §1
[21] = tested on: SK-MEL-2; test: Anticancer activity against human SK-MEL-2 cells after 48 hrs by SRB assay; type: functional; settings: SK-MEL-2, 48 h
[22] = tested on: SK-MEL-5; test: Anticancer activity against human SK-MEL-5 cells after 48 hrs by SRB assay; type: functional; settings: SK-MEL-5, 48 h
[23] = tested on: UACC-257; test: Anticancer activity against human UACC257 cells after 48 hrs by SRB assay; type: functional; settings: UACC-257, 48 h; in short: as §2
[24] = tested on: UACC-62; test: Anticancer activity against human UACC62 cells after 48 hrs by SRB assay; type: functional; settings: UACC-62, 48 h; in short: as §2
[25] = tested on: OVCAR-3; test: Anticancer activity against human OVCAR3 cells after 48 hrs by SRB assay; type: functional; settings: OVCAR-3, 48 h
[26] = tested on: OVCAR-4; test: Anticancer activity against human OVCAR4 cells after 48 hrs by SRB assay; type: functional; settings: OVCAR-4, 48 h
[27] = tested on: OVCAR-5; test: Anticancer activity against human OVCAR5 cells after 48 hrs by SRB assay; type: functional; settings: OVCAR-5, 48 h
[28] = tested on: NCI/ADR-RES; test: Anticancer activity against human NCI/ADR-RES cells after 48 hrs by SRB assay; type: functional
[29] = tested on: A498; test: Anticancer activity against human A498 cells after 48 hrs by SRB assay; type: functional; settings: A498, 48 h; in short: as §1
[30] = tested on: ACHN; test: Anticancer activity against human ACHN cells after 48 hrs by SRB assay; type: functional; in short: as §1
[31] = tested on: MDA-MB-231; test: Anticancer activity against human MDA-MB-231 cells after 48 hrs by SRB assay; type: functional; settings: MDA-MB-231, 48 h; in short: as §1
[32] = read-out: LC50 (the source's name)

## O=C(NCCNc1nccc(-c2c(-c3cccc(O)c3)nc3sccn23)n1)c1ccccc1
[1]
  IC50: 3.22 µM
[2]
  IC50: 0.205 µM
[3]
  IC50: 0.578 µM
[4]
  IC50: 0.336 µM
[5]
  GI50: 3.38 µM
  TGI: 34.1 µM
[5]; [32]
  CC50: > 100 µM
[6]
  GI50: 9.11 µM
  TGI: > 100 µM
[6]; [32]
  CC50: > 100 µM
[7]
  GI50: 13.5 µM
  TGI: 74.2 µM
[7]; [32]
  CC50: > 100 µM
[8]
  GI50: 9.21 µM
  TGI: 46.5 µM
[9]
  GI50: 2.22 µM
  TGI: 33.2 µM
[9]; [32]
  CC50: > 100 µM
[10]
  GI50: 13.8 µM
  TGI: 31.2 µM
[10]; [32]
  CC50: 70.3 µM
[11]
  GI50: 4.82 µM
  TGI: 17.5 µM
[11]; [32]
  CC50: 49.6 µM
[12]
  GI50: 18.8 µM
  TGI: 62.2 µM
[12]; [32]
  CC50: > 100 µM
[13]
  GI50: 12.1 µM
  TGI: 28.5 µM
[13]; [32]
  CC50: 67.1 µM
[14]
  GI50: 18 µM
  TGI: 79.4 µM
[14]; [32]
  CC50: > 100 µM
[15]
  GI50: 11.3 µM
  TGI: 36.8 µM
[15]; [32]
  CC50: > 100 µM
[16]
  GI50: 29.4 µM
  TGI: > 100 µM
[16]; [32]
  CC50: > 100 µM
[17]
  GI50: 3.27 µM
  TGI: 28.1 µM
[17]; [32]
  CC50: > 100 µM
[18]
  GI50: 17.9 µM
  TGI: > 100 µM
[18]; [32]
  CC50: > 100 µM
[19]
  GI50: 3.22 µM
  TGI: 17.8 µM
[19]; [32]
  CC50: 80.2 µM
[20]
  GI50: 0.578 µM
  TGI: 12.8 µM
[20]; [32]
  CC50: 71.3 µM
[21]
  GI50: 2.94 µM
  TGI: 12.9 µM
[21]; [32]
  CC50: 48.8 µM
[22]
  GI50: 4.15 µM
  TGI: 17.5 µM
[22]; [32]
  CC50: 43.4 µM
[23]
  GI50: 0.489 µM
  TGI: 18.5 µM
[23]; [32]
  CC50: > 100 µM
[24]
  GI50: 0.211 µM
  TGI: 1.37 µM
[24]; [32]
  CC50: 25.2 µM
[25]
  GI50: 12.3 µM
  TGI: 64.8 µM
[25]; [32]
  CC50: > 100 µM
[26]
  GI50: 13.9 µM
  TGI: 84.6 µM
[26]; [32]
  CC50: > 100 µM
[27]
  GI50: 18.3 µM
  TGI: 61.8 µM
[27]; [32]
  CC50: > 100 µM
[28]
  GI50: 34.8 µM
  TGI: > 100 µM
[28]; [32]
  CC50: > 100 µM
[29]
  GI50: 3.68 µM
  TGI: 19.3 µM
[29]; [32]
  CC50: 58 µM
[30]
  GI50: 6.43 µM
  TGI: 34.9 µM
[30]; [32]
  CC50: > 100 µM
[31]
  GI50: 7.05 µM
  TGI: 31.5 µM
[31]; [32]
  CC50: > 100 µM

— ChEMBL document CHEMBL1914423, “New imidazo[2,1-b]thiazole derivatives: synthesis, in vitro anticancer evaluation, and in silico studies” (Eur J Med Chem, 2011)
